Reference: ChEMBL document CHEMBL4480421 (Bioorg Med Chem, 2019)
In brackets after ≈: the same amount, converted by molar mass.

Experiments:
Vero = assay: Cytotoxicity against African green monkey Vero cells after 72 hrs by MTS-PMS assay; format: cell-based; conditions: Chlorocebus sabaeus
[1] = Ratio of AUC in mouse to MIC90 of replicating Mycobacterium tuberculosis H37Rv after 4 days by Alamar blue assay
Procedure, shortened: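 Mouse plasma exposure (AUC_inf, µg*h/mL) divided by the MIC90 against replicating H37Rv from the aerobic MABA assay.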

[2] = Protein binding in human plasma; format: ADME, cell-free; conditions: read-out: PPB
Cytochrome P450 3A4 = Cytochrome P450 3A4 (Homo sapiens, UniProt P08684); assay: Inhibition of CYP3A4 (unknown origin); format: ADME
[3] = test system: Mycobacterium tuberculosis; assay: Antitubercular activity against replicating Mycobacterium tuberculosis H37Rv after 4 days by Alamar blue assay; format: functional; conditions: 96 h
Procedure, shortened: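 MIC90 against M. tuberculosis H37Rv under aerobic, replicating conditions (MABA). Tested at the Institute for Tuberculosis Research, University of Illinois at Chicago.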

[4] = test system: Mycobacterium tuberculosis; assay: Antitubercular activity against non-replicating Mycobacterium tuberculosis H37Rv after 10 days by LORA; format: functional; conditions: 240 h
Procedure, shortened: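 MIC90 against M. tuberculosis H37Rv under non-replicating conditions (LORA). Tested at the Institute for Tuberculosis Research, University of Illinois at Chicago.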

Chain of Cytochrome P450 3A4 (P08684 whole entry): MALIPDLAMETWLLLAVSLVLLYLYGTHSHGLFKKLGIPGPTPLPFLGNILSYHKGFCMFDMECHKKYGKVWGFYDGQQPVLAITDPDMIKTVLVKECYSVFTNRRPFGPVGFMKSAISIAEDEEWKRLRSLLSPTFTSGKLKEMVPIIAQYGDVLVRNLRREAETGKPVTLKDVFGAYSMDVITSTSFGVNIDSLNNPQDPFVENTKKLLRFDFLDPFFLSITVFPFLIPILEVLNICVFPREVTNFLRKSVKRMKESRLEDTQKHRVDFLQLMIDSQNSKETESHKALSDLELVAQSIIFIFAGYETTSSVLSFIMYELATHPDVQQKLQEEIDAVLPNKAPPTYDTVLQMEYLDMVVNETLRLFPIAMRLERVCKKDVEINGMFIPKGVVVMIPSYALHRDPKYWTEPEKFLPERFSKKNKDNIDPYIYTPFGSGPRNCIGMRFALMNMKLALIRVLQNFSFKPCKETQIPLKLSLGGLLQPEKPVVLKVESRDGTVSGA

Compound | IC50 (Vero) [µg/mL] | Ratio [1] | fraction unbound [2] | IC50 (Cytochrome P450 3A4) [µM] | MIC90 [3] [µg/mL] | MIC90 [4] [µg/mL]
COc1cc(C(O)(CCN(C)C)C(c2cc3cc(Br)ccc3nc2OC)c2ccnc(OC)c2OC)cnc1OC (racemic) | > 10 | 71.3 | < 0.001 |  |  | 
CCOc1cc(C(O)(CCN(C)C)C(c2cc3cc(Br)ccc3nc2OC)c2ccnc(OC)c2OC)cc(OC(C)C)n1 (racemic) | > 10 |  | < 0.001 |  |  | 
COc1cc(C(O)(CCN(C)C)C(c2cc3cc(Br)ccc3nc2OC)c2ccnc(OC)c2OC)c(OC)nc1OC (racemic) | > 10 |  | < 0.001 |  |  | 
COc1cccc(C(c2cc3cc(Br)ccc3nc2OC)C(O)(CCN(C)C)c2cccc(C)n2)c1F (racemic) | > 10 |  | < 0.001 |  |  | 
COc1cc(C(O)(CCN(C)C)C(c2cc3cc(Br)ccc3nc2OC)c2cccc(OC)c2F)c(OC)cn1 (racemic) | > 10 |  | < 0.001 |  |  | 
COc1nc2ccc(Br)cc2cc1C(c1cccc2c1OCO2)C(O)(CCN(C)C)c1cccnc1OC (racemic) | > 10 | 5.73 | < 0.001 | > 10 |  | 
COc1cccc(C(c2cc3cc(C#N)ccc3nc2OC)C(O)(CCN(C)C)c2cc(C)nc(C)c2)c1OC (racemic) | > 10 | 6.17 | < 0.001 |  |  | 
COc1nc2ccc(C#N)cc2cc1C(c1cccc(C)c1)C(O)(CCN(C)C)c1cccnc1OC (racemic) | > 10 | 2.25 | < 0.001 | > 10 |  | 
COc1cccc(C(c2cc3cc(Br)ccc3nc2OC)C(O)(CCN(C)C)c2cc(C)nc(C)c2)c1OC (racemic) |  |  |  |  | 0.04 (≈ 0.0673 µM) | 0.07 (≈ 0.118 µM)
COc1cnc(OC)c(C(O)(CCN(C)C)C(c2cc3cc(Br)ccc3nc2OC)c2cccc(OC)c2F)c1 (racemic) | > 10 |  | < 0.001 |  |  | 
COc1nc2ccc(Br)cc2cc1C(c1cccc(C)c1)C(O)(CCN(C)C)c1cccnc1OC (racemic) | > 10 | 19.3 | < 0.001 | > 10 |  | 
COc1nc2ccc(C#N)cc2cc1C(c1cccc(F)c1)C(O)(CCN(C)C)c1cncc(C)c1 (racemic) | > 10 |  | < 0.001 |  |  | 
COc1cccc(C(c2cc3cc(Br)ccc3nc2OC)C(O)(CCN(C)C)c2cc(C)cnc2C)c1OC (racemic) | > 10 | 19.9 | < 0.001 |  |  | 
COc1cccc(C(c2cc3cc(Br)ccc3nc2OC)C(O)(CCN(C)C)c2cnc(C)cc2C)c1OC (racemic) |  | 104 | < 0.001 |  |  | 
CCc1cc(C(O)(CCN(C)C)C(c2cc3cc(C#N)ccc3nc2OC)c2cccc(OC)c2F)cc(CC)n1 (racemic) | > 10 |  | < 0.001 |  |  | 
COc1cccc(C(c2cc3cc(Br)ccc3nc2OC)C(O)(CCN(C)C)c2ccc(C)nc2)c1F (racemic) | > 10 |  | < 0.001 | > 10 |  | 
COc1nc2ccc(Br)cc2cc1C(c1cccc2c1OCO2)C(O)(CCN(C)C)c1cccnc1C (racemic) | > 10 |  | < 0.001 | > 10 |  | 
CCc1cc(C(O)(CCN(C)C)C(c2cc3cc(Br)ccc3nc2OC)c2cccc(OC)c2F)cc(CC)n1 (racemic) | > 10 |  | < 0.001 |  |  | 
COc1nc2ccc(Br)cc2cc1[C@@H](c1ccccc1)[C@@](O)(CCN(C)C)c1cccc2ccccc12 [BEDAQUILINE] | > 10 |  | < 0.001 |  |  | 
CCOc1cc(C(O)(CCN(C)C)C(c2cc(OC)nc(OC)c2)c2cc3cc(Br)ccc3nc2OC)cc(OC(C)C)n1 (racemic) | > 10 | 1650 | < 0.001 |  |  | 
COc1cccc(C(c2cc3cc(C#N)ccc3nc2OC)C(O)(CCN(C)C)c2cc(C)nc(C)c2)c1F (racemic) | > 10 |  | < 0.001 | > 10 |  | 
COc1nc2ccc(Br)cc2cc1C(c1cccc(C)c1)C(O)(CCN(C)C)c1cccnc1C (racemic) | > 10 |  | < 0.001 | > 10 |  | 
COc1cccc(C(O)(CCN(C)C)C(c2cc3cc(Br)ccc3nc2OC)c2cccc3c2OCO3)n1 (racemic) | > 10 | 10.4 | < 0.001 |  |  | 
